# In the library only some 5.8% were active in any assay of this set; here they are far more common.
# Pf Dd2 growth: blocks growth of Plasmodium falciparum Dd2 parasites | P. falciparum Dd2 growth, SYBR Green, 72 h; hits give low values | activity change, % at 10 µM | 94,000 compounds, 2.3% hits; in the data active = activity change below about -80%; inconclusive = no clear call, values can overlap the other calls
# KDM4C inh: inhibitors of human demethylase GASC-1 KDM4C; 96,000 compounds, 0.15% hits; inhibition, % at 12.5 µM; Q9H3R0; GST-KDM4C 2-372, H3K9me3 peptide, LANCE TR-FRET; AID 720574;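 active = mean replicate inhibition above about 25%, with at least 55% of replicates also reaching it, limit read from the data, passing the limit was not always enough; inconclusive = only one of those two conditions met; inactive = neither condition met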
#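 System: N-terminal GST-fused human GASC-1 (KDM4C) fragment, residues 2-372; amount: enzyme final amount 10 nM; incubation: reaction 30 min RT, detection step 1 h RT; medium: HEPES buffer, pH 7.5, plus ascorbate; technique: LANCE TR-FRET, Eu antibody, ULight-streptavidin, EDTA, ex 340 nm, em 618/671 nm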
# IDH1 mut inh: IDH1 R132H (human) inhibition | 70,000 compounds, 0.18% hits | AID 624101 | inhibition, % at 10 µM | IDH1 R132H reductase, diaphorase/resazurin fluorescence, 60 min; in the data active = inhibition above about 34%; inconclusive = no clear call, values can overlap the other calls; inactive = below about 11%
# Target sequence (O75874 whole entry R132H): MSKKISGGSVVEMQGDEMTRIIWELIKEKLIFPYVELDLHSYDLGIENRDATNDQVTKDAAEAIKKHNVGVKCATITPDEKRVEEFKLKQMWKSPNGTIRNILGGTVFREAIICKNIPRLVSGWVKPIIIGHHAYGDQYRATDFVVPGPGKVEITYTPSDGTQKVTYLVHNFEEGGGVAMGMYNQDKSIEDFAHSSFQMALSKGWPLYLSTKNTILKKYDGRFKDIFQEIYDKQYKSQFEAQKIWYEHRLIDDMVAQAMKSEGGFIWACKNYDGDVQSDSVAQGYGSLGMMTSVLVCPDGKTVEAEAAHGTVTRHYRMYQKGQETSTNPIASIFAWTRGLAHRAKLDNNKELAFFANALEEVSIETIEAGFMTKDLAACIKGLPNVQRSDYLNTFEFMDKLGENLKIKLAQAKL
# T cruzi growth-1: T. cruzi proliferation inhibition. T. cruzi beta-gal in NIH3T3, GalScreen luminescence, 90 h. inhibition, % at 8.34 µM. 77,000 compounds, 5.9% hits;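 active = mean inhibition above about 93%, with at least 55% of replicates each passing it, limit read from the data, passing the limit was not always enough; inconclusive = only one of those two conditions holds; inactive = neither condition holds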
# T cruzi growth-2: Trypanosoma cruzi proliferation inhibition; 5,600 compounds, 72% hits; inhibition, % at 8.35 µM; shares compounds with T cruzi growth-1; T. cruzi beta-gal in NIH3T3, GalScreen luminescence, 90 h;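 active = mean replicate inhibition above about 95% and at least 55% of replicates individually reaching it, limit read from the data; inconclusive = only one of the two criteria is met; inactive = neither criterion is met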
# T cruzi growth-3: Trypanosoma cruzi proliferation inhibition; shares compounds with T cruzi growth-1; T. cruzi beta-gal in NIH3T3, GalScreen luminescence, 90 h; inhibition, % at 2.09 µM; 5,600 compounds, 21% hits;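 active = mean inhibition above about 95%, with at least 55% of replicates also reaching it, limit read from the data; inconclusive = meets just one of the two conditions; inactive = meets neither condition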
# NIH3T3 tox: cytotoxicity in mouse NIH/3T3 fibroblasts; NIH/3T3 viability, CellTiter-Glo ATP luminescence, 90 h; 5,600 compounds, 14% hits; shares compounds with T cruzi growth-1; AID 651742; cytotoxicity (signal decrease), % at 8.35 µM;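 active = mean signal decrease across replicates above about 35% based on untreated-well scatter, with enough replicates individually passing, limit read from the data; inconclusive = no rule stated though some were filed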
# 3T3 cytotox 2: cytotoxicity in mouse NIH/3T3 fibroblasts. shares compounds with T cruzi growth-1. NIH/3T3 viability, CellTiter-Glo ATP luminescence, 90 h. inhibition, % at 24.9 µM. 5,600 compounds, 56% hits;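 active = mean loss of cell viability signal at or above a set limit, and enough replicates individually reaching it; inconclusive = meets only the mean limit or only the replicate share; inactive = meets neither condition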
# A number is an active result; 0 = inactive; ? = inconclusive; - = no result given.
SMILES,Pf Dd2 growth,KDM4C inh,IDH1 mut inh,T cruzi growth-1,T cruzi growth-2,T cruzi growth-3,NIH3T3 tox,3T3 cytotox 2
C[C@H](CO)N1C[C@H](C)[C@@H](CN(C)S(=O)(=O)c2cccs2)Oc2ccc(NC(=O)CCC(F)(F)F)cc2CC1=O,0,0,0,0,-,-,-,-
C[C@@H]1CN([C@H](C)CO)C(=O)Cc2cc(NS(=O)(=O)c3ccc(F)cc3)ccc2O[C@H]1CN(C)Cc1ccc(Cl)c(Cl)c1,0,0,0,0,-,-,-,-
C[C@@H]1CN([C@H](C)CO)C(=O)c2cccc(NC(=O)Nc3ccc(C(F)(F)F)cc3)c2O[C@H]1CN(C)Cc1ccc(Cl)c(Cl)c1,0,0,-,?,99,108,0,105
C[C@H]1CCCCO[C@H](CN(C)C(=O)Nc2ccc(C(F)(F)F)cc2)[C@@H](C)CN([C@@H](C)CO)C(=O)c2cc(N(C)C)ccc2O1,0,0,-,99,100,0,0,0
CCOc1ccc(NC(=O)Cn2ccc([N+](=O)[O-])n2)cc1,-,-,0,-,-,-,-,-
Cc1ccc(S(=O)(=O)N2C[C@H](O)COC[C@@H]3O[C@H](CC(=O)N[C@@H]4CCN(Cc5ccccc5)C4)CC[C@H]32)cc1,0,0,-,0,-,-,-,-
COc1ccc(S(=O)(=O)Nc2ccc3c(c2)C(=O)N([C@@H](C)CO)C[C@@H](C)[C@H](CN(C)S(=O)(=O)c2ccc(Cl)cc2)OCCCC[C@H](C)O3)cc1,0,0,0,100,108,0,0,0
CN(C)C(=O)c1ccc(-c2ccc([C@H]3[C@@H](CO)N4CCCCN(C(=O)C5CCCC5)C[C@H]34)cc2)cc1,0,-,-,102,105,101,0,39
C[C@@H]1CCCCO[C@H](CN(C)S(=O)(=O)c2cccs2)[C@H](C)CN([C@@H](C)CO)C(=O)c2cc(NC(=O)Nc3ccc(C(F)(F)F)cc3)ccc2O1,0,0,-,?,104,113,0,0
CN1C(=O)c2cc(NC(=O)c3ccc(F)c(F)c3)ccc2OC[C@@H]2O[C@@H](CC(=O)N[C@@H]3CCN(Cc4ccccc4)C3)CC[C@@H]21,-,0,-,112,102,0,0,39
C[C@H]1CCCCO[C@H](CN(C)Cc2ccc(C(F)(F)F)cc2)[C@@H](C)CN([C@@H](C)CO)C(=O)c2cc(NC(=O)Nc3cccc4ccccc34)ccc2O1,0,0,-,?,97.4,109.4,0,0
CN1c2ccc(Br)cc2[C@@H]2[C@@H](CCN2S(=O)(=O)c2ccc(F)cc2)[C@H]1CO,0,0,-,0,-,-,-,-
COc1ccccc1-c1ccc2c(c1)O[C@H](CN(C)C)[C@@H](C)CN([C@H](C)CO)S2(=O)=O,0,0,0,0,-,-,-,-
CCNC(=O)C[C@H]1CC[C@@H]2[C@H](COc3ccc(NC(=O)c4ccc(F)c(F)c4)cc3C(=O)N2C)O1,0,0,-,0,-,-,-,-
C/C=C/c1ccc2c(c1)O[C@H](CN(C)Cc1ccccc1F)[C@H](C)CN([C@@H](C)CO)S2(=O)=O,0,0,0,120,111,0,36,105
C[C@@H]1CN([C@@H](C)CO)S(=O)(=O)c2ccc(-c3ccccc3F)cc2O[C@@H]1CN(C)Cc1cccnc1,0,0,0,101,105,0,69,71
O=C(c1ccc(F)cc1)N1CC(=O)N2[C@H](CO)[C@@H](c3ccc(C#Cc4ccc(F)cc4)cc3)[C@H]2C1,0,0,-,-,-,-,-,-
C[C@H]1CCCCO[C@@H](CN(C)S(=O)(=O)c2cccs2)[C@@H](C)CN([C@@H](C)CO)C(=O)c2cc(NC(=O)Nc3ccc(C(F)(F)F)cc3)ccc2O1,-89,0,0,?,96,110,0,0
CC(C)NC(=O)Nc1ccc2c(c1)C(=O)N([C@H](C)CO)C[C@@H](C)[C@H](CN(C)C(=O)NC1CCCCC1)OCCCC[C@@H](C)O2,0,0,-,96,0,0,0,0
C[C@H]1CCCCO[C@@H](CN(C)C(=O)Cc2ccccc2)[C@@H](C)CN([C@@H](C)CO)C(=O)c2cc(NS(=O)(=O)c3ccc(Cl)cc3)ccc2O1,0,0,-,101.1,109.4,0,0,0
Cc1ccc(S(=O)(=O)Nc2ccc3c(c2)C(=O)N([C@H](C)CO)C[C@H](C)[C@@H](CN(C)S(=O)(=O)c2ccc(Cl)cc2)OCCCC[C@H](C)O3)cc1,0,0,0,0,-,-,-,-
C[C@@H]1CN([C@H](C)CO)C(=O)c2cc(NC(=O)C3CCCCC3)ccc2O[C@@H](C)CCCCO[C@H]1CN(C)C(=O)NC1CCCCC1,0,0,-,114,98,0,0,0
COc1ccc(NC(=O)N(C)C[C@@H]2OCCCC[C@@H](C)Oc3ccc(NC(=O)Nc4ccc(C(F)(F)F)cc4)cc3C(=O)N([C@H](C)CO)C[C@@H]2C)cc1,0,0,0,0,-,-,-,-
CNC[C@H]1Oc2cc(C#Cc3ccccc3OC)ccc2S(=O)(=O)N([C@H](C)CO)C[C@@H]1C,-,0,0,101.4,107.5,0,0,104.3
C/C=C/c1ccc([C@H]2[C@@H](CO)N3CCCCN(C(=O)C4CCCC4)C[C@@H]23)cc1,0,0,-,107,108,0,0,0
SMILES,Pf Dd2 growth,KDM4C inh,IDH1 mut inh,T cruzi growth-1,T cruzi growth-2,T cruzi growth-3,NIH3T3 tox,3T3 cytotox 2
COc1ccc(NC(=O)Nc2ccc3c(c2)C(=O)N([C@@H](C)CO)C[C@@H](C)[C@H](CN(C)C(=O)Nc2ccc4c(c2)OCO4)OCCCC[C@@H](C)O3)cc1,0,0,-,0,-,-,-,-
C[C@H](CO)N1C[C@H](C)[C@@H](CN(C)C(=O)C2CC2)Oc2cc(C#Cc3ccccc3)ccc2S1(=O)=O,0,0,0,0,-,-,-,-
CC(C)C#Cc1ccc2c(c1)O[C@H](CN(C)C(=O)C1CCC1)[C@@H](C)CN([C@H](C)CO)S2(=O)=O,0,0,0,113,98,0,0,28
C[C@@H]1CCCCO[C@H](CN(C)Cc2ccc(C(F)(F)F)cc2)[C@H](C)CN([C@H](C)CO)C(=O)c2cc(NC(=O)Nc3ccccc3)ccc2O1,0,0,0,?,95.7,120.1,0,0
COc1ccccc1S(=O)(=O)N[C@H]1C=C[C@@H](CC(=O)NCc2cc(F)cc(F)c2)O[C@H]1CO,0,0,0,0,-,-,-,-
Cc1ccc(S(=O)(=O)N(C)C[C@@H]2OCCCC[C@@H](C)Oc3ccc(NC(=O)c4ccccc4)cc3C(=O)N([C@H](C)CO)C[C@@H]2C)cc1,0,0,-,0,-,-,-,-
C[C@@H]1CN([C@@H](C)CO)S(=O)(=O)c2ccc(-c3cccc(C#N)c3)cc2O[C@@H]1CN(C)C(=O)Nc1ccccc1F,0,0,-,110,97,0,48,68
C[C@H](CO)N1C[C@H](C)[C@H](CN(C)C(=O)C2CC2)Oc2cc(C#CCN(C)C)ccc2S1(=O)=O,0,0,0,94.7,109.2,0,0,0
COc1ccc2c3c(n(C)c2c1)[C@H](CO)N(C(=O)Nc1ccc(F)cc1)CC31CCN(Cc2ccccc2F)CC1,0,0,-,-,-,-,-,-
CC(C)CC#Cc1cnc2c(c1)C(=O)N([C@@H](C)CO)C[C@@H](C)[C@@H](CN(C)Cc1ccc3c(c1)OCO3)O2,0,0,0,101,105,0,0,93
COc1ccc(CN(C)C[C@H]2OCCCC[C@@H](C)Oc3ccc(NC(=O)Nc4ccc5c(c4)OCO5)cc3C(=O)N([C@H](C)CO)C[C@H]2C)cc1,0,0,-,106,106,0,0,64

# Bioassay records: PubChem, Broad Institute
